In general, MIC refers to the least concentration at which growth counts as inhibited. The low end stands for greater potency, the high end for weaker potency.

In brackets after ≈: the same amount, converted by molar mass.

Common to all, as to type: functional
The subject of experiment [1] is Staphylococcus aureus. Kind of experiment: Antibacterial activity against Staphylococcus aureus CCM 4516/08 after 24 hrs by microbroth dilution method. As to conditions: CCM 4516/08, 24 h. A digest of the protocol: (§1)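 Microbroth dilution modified per M07-A07 in Mueller-Hinton broth, pH 7.4 (±0.2). Inoculum in sterile water adjusted to 0.5 McFarland. MIC taken as growth reduction of at least 90% (IC90) versus control, read visually and at 540 nm after 24 and 48 h incubation in the dark.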
On the technique in general: Broth dilution looks for growth in wells or tubes with falling amounts of substance.

Experiment [2] has as its system Staphylococcus aureus. Briefly: Antibacterial activity against Staphylococcus aureus CCM 4516/08 after 48 hrs by microbroth dilution method. The conditions noted are these: CCM 4516/08, 48 h. A digest of the protocol: (§2)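 Microdilution broth method modified after M07-A07 in Mueller-Hinton broth adjusted to pH 7.4 (±0.2). Inoculum prepared in sterile water to 0.5 McFarland (1.5 × 10^8 CFU/mL). MIC taken as growth reduction versus control (IC95 per table header), read visually and spectrophotometrically at 540 nm after 24 and 48 h incubation in the dark.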

Experiment [3] deals with Staphylococcus aureus. Briefly: Antibacterial activity against methicillin-resistant Staphylococcus aureus H 5996/08 after 24 hrs by microbroth dilution method. As to conditions: H 5996/08, 24 h. A digest of the protocol:
as §2

The test system of experiment [4] is Staphylococcus aureus. Briefly: Antibacterial activity against methicillin-resistant Staphylococcus aureus H 5996/08 after 48 hrs by microbroth dilution method. As to conditions: H 5996/08, 48 h. The method in brief:
as §2

Experiment [5] concerns Staphylococcus epidermidis. Briefly: Antibacterial activity against Staphylococcus epidermidis H 6966/08 after 24 hrs by microbroth dilution method. As to conditions: H 6966/08, 24 h. A digest of the protocol:
as §1

For experiment [6], the system named is Staphylococcus epidermidis. Briefly: Antibacterial activity against Staphylococcus epidermidis H 6966/08 after 48 hrs by microbroth dilution method. The conditions noted are these: H 6966/08, 48 h. The method in brief:
as §1

Experiment [7] relates to Enterococcus sp. Kind of experiment: Antibacterial activity against Enterococcus sp. J 14365/08 after 24 hrs by microbroth dilution method. As to conditions: J 14365/08, 24 h. A digest of the protocol: as §1
Experiment [8] has as its system Enterococcus sp. Briefly: Antibacterial activity against Enterococcus sp. J 14365/08 after 48 hrs by microbroth dilution method. As to conditions: J 14365/08, 48 h. A digest of the protocol:
as §1

Experiment [9] relates to Escherichia coli. Briefly: Antibacterial activity against Escherichia coli CCM 4517 after 24 hrs by microbroth dilution method. As to conditions: CCM 4517, 24 h. The method in brief:
as §1

The test system of experiment [10] is Escherichia coli. Kind of experiment: Antibacterial activity against Escherichia coli CCM 4517 after 48 hrs by microbroth dilution method. The conditions noted are these: CCM 4517, 48 h. The method in brief:
as §1

Experiment [11] relates to Klebsiella pneumoniae. Kind of experiment: Antibacterial activity against Klebsiella pneumoniae D 11750/08 after 24 hrs by microbroth dilution method. As to conditions: D 11750/08, 24 h. A digest of the protocol:
as §1

Experiment [12] relates to Klebsiella pneumoniae. Kind of experiment: Antibacterial activity against Klebsiella pneumoniae D 11750/08 after 48 hrs by microbroth dilution method. As to conditions: D 11750/08, 48 h. The method in brief:
as §1

Experiment [13] relates to Klebsiella pneumoniae. Kind of experiment: Antibacterial activity against ESBL-positive Klebsiella pneumoniae J 14368/08 after 24 hrs by microbroth dilution method. The conditions noted are these: J 14368/08, 24 h. A digest of the protocol:
as §1

Experiment [14] deals with Klebsiella pneumoniae. Kind of experiment: Antibacterial activity against ESBL-positive Klebsiella pneumoniae J 14368/08 after 48 hrs by microbroth dilution method. The conditions noted are these: J 14368/08, 48 h. A digest of the protocol:
as §1

In experiment [15] the test system is Candida albicans. Briefly: Antifungal activity against Candida albicans ATCC 44859 after 24 hrs by microbroth dilution method. The conditions noted are these: ATCC 44859, 24 h.
In experiment [16] the test system is Candida albicans. Briefly: Antifungal activity against Candida albicans ATCC 44859 after 48 hrs by microbroth dilution method. As to conditions: ATCC 44859, 48 h.
In experiment [17] the test system is Candida tropicalis. Kind of experiment: Antifungal activity against Candida tropicalis 156 after 24 hrs by microbroth dilution method. As to conditions: Candida tropicalis, 156, 24 h.
Experiment [18] has as its system Candida tropicalis. Kind of experiment: Antifungal activity against Candida tropicalis 156 after 48 hrs by microbroth dilution method. As to conditions: Candida tropicalis, 156, 48 h.
In experiment [19] the test system is Pichia kudriavzevii. Briefly: Antifungal activity against Candida krusei E28 after 24 hrs by microbroth dilution method. The conditions noted are these: E28, 24 h.
Experiment [20] concerns Pichia kudriavzevii. Briefly: Antifungal activity against Candida krusei E28 after 48 hrs by microbroth dilution method. As to conditions: E28, 48 h.
The test system of experiment [21] is Nakaseomyces glabratus. Briefly: Antifungal activity against Candida glabrata 20/I after 24 hrs by microbroth dilution method.
Experiment [22] concerns Nakaseomyces glabratus. Kind of experiment: Antifungal activity against Candida glabrata 20/I after 48 hrs by microbroth dilution method.
For experiment [23], the system named is Trichosporon asahii. Kind of experiment: Antifungal activity against Trichosporon asahii 1188 after 24 hrs by microbroth dilution method. As to conditions: Trichosporon asahii, 1188, 24 h.
Experiment [24] relates to Trichosporon asahii. Briefly: Antifungal activity against Trichosporon asahii 1188 after 48 hrs by microbroth dilution method. The conditions noted are these: Trichosporon asahii, 1188, 48 h.
Experiment [25] deals with Lichtheimia corymbifera. Briefly: Antifungal activity against Absidia corymbifera 272 after 24 hrs by microbroth dilution method. As to conditions: Lichtheimia corymbifera, 272, 24 h.
The test system of experiment [26] is Lichtheimia corymbifera. Kind of experiment: Antifungal activity against Absidia corymbifera 272 after 48 hrs by microbroth dilution method. The conditions noted are these: Lichtheimia corymbifera, 272, 48 h.
Experiment [27] has as its system Trichophyton mentagrophytes. Kind of experiment: Antifungal activity against Trichophyton mentagrophytes 445 after 72 hrs by microbroth dilution method. As to conditions: Trichophyton mentagrophytes, 445, 72 h.
The test system of experiment [28] is Trichophyton mentagrophytes. Kind of experiment: Antifungal activity against Trichophyton mentagrophytes 445 after 120 hrs by microbroth dilution method. The conditions noted are these: Trichophyton mentagrophytes, 445, 120 h.

For the compound `O=C(Nc1ccccc1)Oc1ccc(Cl)cc1C(=O)Nc1ccc(Cl)cc1`, the MIC (in the experiment on Staphylococcus aureus [1]; against Staphylococcus aureus [2]; against Staphylococcus aureus [3]; in the experiment on Staphylococcus aureus [4]; in experiment [5]; in experiment [6]) was 31.2 µM (≈ 12.5 µg/mL) throughout. For the same compound, the MIC in the experiment on Enterococcus sp. [7], with Enterococcus sp. [8], against Escherichia coli [9], in the experiment with Escherichia coli [10], in the experiment on Klebsiella pneumoniae [11] and in the experiment on Klebsiella pneumoniae [12] was 500 µM (≈ 201 µg/mL) throughout. Besides, the minimum inhibitory concentration (MIC) against Klebsiella pneumoniae [13] is 62.5 µM (≈ 25.1 µg/mL); against Klebsiella pneumoniae [14], 62.5 µM (≈ 25.1 µg/mL); in the experiment on Candida albicans [15], over 125 µM; in the experiment on Candida albicans [16] it was over 125 µM; against Candida tropicalis [17], over 125 µM; with Candida tropicalis [18] it was over 125 µM. Also, the MIC in the experiment on Pichia kudriavzevii [19] was 62.5 µM (≈ 25.1 µg/mL); in the experiment on Pichia kudriavzevii [20], 62.5 µM (≈ 25.1 µg/mL); with Nakaseomyces glabratus [21] it was over 125 µM; in the experiment on Nakaseomyces glabratus [22] it was over 125 µM; in the experiment on Trichosporon asahii [23], 62.5 µM (≈ 25.1 µg/mL); with Trichosporon asahii [24], 62.5 µM (≈ 25.1 µg/mL). Besides, the MIC is over 125 µM against Lichtheimia corymbifera [25], over 125 µM with Lichtheimia corymbifera [26], 1.95 µM (≈ 0.782 µg/mL) in experiment [27] and 1.95 µM (≈ 0.782 µg/mL) in [28].

`O=C(NCc1ccccc1)Oc1ccc(Cl)cc1C(=O)Nc1ccc(Br)cc1`: the MIC is at most 0.49 µM against Staphylococcus aureus [1]; 0.98 µM (≈ 0.451 µg/mL) with Staphylococcus aureus [2]; at most 0.49 µM in the experiment with Staphylococcus aureus [3]; 1.95 µM (≈ 0.896 µg/mL) with Staphylococcus aureus [4]; at most 0.49 µM in experiment [5]; 0.98 µM (≈ 0.451 µg/mL) in experiment [6]. Further, the MIC with Enterococcus sp. [7], in the experiment with Enterococcus sp. [8], in the experiment with Escherichia coli [9], in the experiment on Escherichia coli [10], in the experiment with Klebsiella pneumoniae [11] and in the experiment with Klebsiella pneumoniae [12] was over 500 µM each time. The MIC against Klebsiella pneumoniae [13] is over 500 µM; with Klebsiella pneumoniae [14], over 500 µM; in the experiment on Candida albicans [15], 62.5 µM (≈ 28.7 µg/mL); in the experiment with Candida albicans [16] it was 62.5 µM (≈ 28.7 µg/mL); with Candida tropicalis [17], 125 µM (≈ 57.5 µg/mL); with Candida tropicalis [18], 125 µM (≈ 57.5 µg/mL). Further, the minimal inhibitory concentration (MIC) against Pichia kudriavzevii [19] turned out to be 62.5 µM (≈ 28.7 µg/mL); against Pichia kudriavzevii [20], 62.5 µM (≈ 28.7 µg/mL); in the experiment with Nakaseomyces glabratus [21], 31.2 µM (≈ 14.4 µg/mL); with Nakaseomyces glabratus [22] it was 31.2 µM (≈ 14.4 µg/mL); with Trichosporon asahii [23], 15.6 µM (≈ 7.18 µg/mL); with Trichosporon asahii [24], 15.6 µM (≈ 7.18 µg/mL). The MIC against Lichtheimia corymbifera [25] was 7.81 µM (≈ 3.59 µg/mL); in the experiment on Lichtheimia corymbifera [26], 7.81 µM (≈ 3.59 µg/mL); in experiment [27] it was 3.9 µM (≈ 1.79 µg/mL); in experiment [28], 3.9 µM (≈ 1.79 µg/mL).

For `C[C@@H]1[C@H](O)[C@@H](C)/C=C/C=C/C=C/C=C/C=C/C=C/C=C/[C@H](O[C@@H]2O[C@H](C)[C@@H](O)[C@H](N)[C@@H]2O)C[C@@H]2O[C@](O)(C[C@@H](O)C[C@@H](O)[C@H](O)CC[C@@H](O)C[C@@H](O)CC(=O)O[C@H]1C)C[C@H](O)[C@H]2C(=O)O` [AMPHOTERICIN B], the MIC against Candida albicans [15] was found to be 0.12 µM (≈ 0.111 µg/mL); with Candida albicans [16], 0.49 µM (≈ 0.453 µg/mL); with Candida tropicalis [17] it was 1.95 µM (≈ 1.8 µg/mL); against Candida tropicalis [18] it was 1.95 µM (≈ 1.8 µg/mL); in the experiment with Pichia kudriavzevii [19], 1.95 µM (≈ 1.8 µg/mL); against Pichia kudriavzevii [20], 1.95 µM (≈ 1.8 µg/mL). The MIC with Nakaseomyces glabratus [21] was found to be 0.98 µM (≈ 0.906 µg/mL); in the experiment on Nakaseomyces glabratus [22], 1.95 µM (≈ 1.8 µg/mL); with Trichosporon asahii [23], 0.49 µM (≈ 0.453 µg/mL); with Trichosporon asahii [24] it was 0.98 µM (≈ 0.906 µg/mL); with Lichtheimia corymbifera [25], 7.81 µM (≈ 7.22 µg/mL); against Lichtheimia corymbifera [26] it was 7.81 µM (≈ 7.22 µg/mL). Besides, the minimal inhibitory concentration (MIC) in [27] and in experiment [28] was 1.95 µM (≈ 1.8 µg/mL) each time.

Values taken from ChEMBL document CHEMBL3763086, “Salicylanilide N-monosubstituted carbamates: Synthesis and in vitro antimicrobial activity” (2016).
